Activity calls are given as the source filed them. No cut-off for these calls is given here.
Assays:
[1] = system: Hepatitis C virus; assay: Antiviral activity against HCV J6/JFH/JC1 infected in human Huh7.5 cells assessed as reduction in viral RNA levels incubated for 72 hrs by qRT-PCR analysis; format: functional, organism-based, Hepacivirus hominis; settings: for EC50: J6/JFH/JC1, Huh7.5, 72 h
Method in brief: (§1)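 Huh7.5 cells seeded 24 h, then infected with wild-type (or mutant) HCV with compound added at the same time. Incubated 72 h. Intracellular HCV RNA measured by qRT-PCR, 2^-ΔCt method, normalized to GAPDH. Eight-step 1:5 serial dilutions in triplicate; EC50 by Reed & Muench; three independent experiments.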

[2] = Cytotoxicity in human Huh7.5 cells assessed as reduction in cell viability incubated for 96 hrs by MTT assay; format: cell-based
Method in brief: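 Huh7.5 cells seeded 24 h before compound addition. Viability read by MTT at 96 h. Eight-step 1:5 serial dilutions in triplicate; CC50 by Reed & Muench; three independent experiments.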

[3] = system: Hepatitis C virus; assay: Antiviral activity against wild type HCV by qRT-PCR analysis based by Reed-Muench method; format: functional, organism-based, Hepacivirus hominis; method in brief: as §1
[4] = system: Hepatitis C virus; assay: Antiviral activity against HCV expressing NS3 D168V mutant by qRT-PCR analysis based by Reed-Muench method; format: functional, organism-based, Hepacivirus hominis
Method in brief: (§2)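 Huh7.5 cells seeded at 3×10^4/cm², infected 24 h later with wild-type or mutant HCV stock while compound or solvent was added at the same time. Intracellular HCV RNA measured by qRT-PCR at 72 h, normalised to GAPDH, 2^-ΔCT method. EC50 by Reed & Muench from eight-step 1:5 serial dilutions, triplicate wells.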

[5] = Oral bioavailability in Sprague-Dawley rat 15 mg/kg measured after 0.25 to 72 hrs by LC-MS/MS analysis; format: ADME, organism-based; settings: in vivo
[6] = system: Hepatitis C virus; assay: Antiviral activity against HCV genotype 2a pseudoparticle infected in human Huh7.5 cells assessed as reduction in viral replication at 2 to 4 uM; format: functional, organism-based; settings: Hepacivirus hominis, subtype 2a
Method in brief: (§3)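 Genotype 1b or 2a HCV pseudoparticles made by co-transfecting HEK 293T cells with envelope and luciferase-reporter HIV plasmids; input standardized by luciferase. Huh7.5 cells co-incubated with compound and HCVpp for 4 h at 37°C, washed, then luciferase read at 72 h.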

[7] = system: Hepatitis C virus; assay: Antiviral activity against HCV genotype 1b pseudoparticle infected in human Huh7.5 cells assessed as reduction in viral replication at 2 to 4 uM; format: functional, organism-based; settings: Hepacivirus hominis, subtype 1b; method in brief: as §3
[8] = system: Coxsackievirus B3; assay: Antiviral activity against Coxsackievirus B3 infected in Vero cells assessed as reduction in virus-induced cytopathic effect incubated for 48 hrs by Reed-Muench method; format: functional, organism-based; settings: Enterovirus B
[9] = Cytotoxicity in African green monkey Vero cells assessed as reduction in cell viability; format: cell-based; settings: chlorocebus sabaeus
[10] = Selectivity index, ratio of CC50 for cytotoxicity in African green monkey Vero cells to EC50 for Antiviral activity against Coxsackievirus B3 infected in Vero cells; format: toxicity, cell-based; settings: read-out: Ratio CC50/EC50
[11] = system: Hepatitis C virus; assay: Antiviral activity against HCV J6/JFH/JC1 infected in human Huh7.5 cells incubated for 72 hrs by In-Cell Western assay; format: functional, organism-based, Hepacivirus hominis; settings: J6/JFH/JC1, Huh7.5, 72 h
Method in brief: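 Huh7.5 cells infected with HCVcc (MOI 0.1) and treated with compound at the same time for 72 h. Cells fixed with PFA, permeabilized, then stained for HCV Core and GAPDH with IR-dye secondaries. Core signal normalized to GAPDH. Eight-step 1:5 dilutions in triplicate; EC50 by Reed & Muench; mean of three experiments.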

[12] = Selectivity index, ratio of CC50 for cytotoxicity in human Huh7.5 cells assessed as reduction in cell viability incubated for 96 hrs by MTT assay to EC50 for antiviral activity against HCV J6/JFH/JC1 infected in human Huh7.5 cells incubated for 72 hrs by In-Cell Western assay; format: toxicity, cell-based; settings: read-out: Ratio CC50/EC50
Method in brief: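 HCVcc (MOI=0.1) infected Huh7.5 cells co-treated with eight-step 1:5 serial dilutions, triplicate wells. After 72 h, fixed, permeabilized, and stained for HCV Core and GAPDH with IR-dye secondaries. Core normalized to GAPDH. CC50 came from MTT at 96 h in uninfected Huh7.5 cells. EC50/CC50 were derived by Reed & Muench, mean ± SD of three independent experiments.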

[13] = Selectivity index, ratio of CC50 for cytotoxicity in human Huh7.5 cells assessed as reduction in cell viability incubated for 96 hrs by MTT assay to EC50 antiviral activity against HCV J6/JFH/JC1 infected in human Huh7.5 cells assessed as reduction in viral RNA levels incubated for 72 hrs by qRT-PCR analysis; format: toxicity, cell-based; settings: read-out: Ratio CC50/EC50
Method in brief: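 Selectivity index = CC50/EC50. CC50: Huh7.5 cells seeded at 3×10^4/cm², medium with compound added at 24 h, MTT read at 96 h. EC50: HCVcc-infected Huh7.5 cells treated for 72 h, HCV RNA by qRT-PCR normalised to GAPDH. Serial 1:5 dilutions in eight steps, Reed & Muench calculation, means ± SD of three independent experiments.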

[14] = Selectivity index, ratio of CC50 for cytotoxicity in African green monkey Vero E6 cells to EC50 for Antiviral activity against Zika virus infected in Vero E6 cells; format: toxicity, cell-based, Vero C1008; settings: read-out: Ratio CC50/EC50
[15] = Cytotoxicity in African green monkey Vero E6 cells assessed as reduction in cell viability; format: cell-based, Vero C1008; settings: chlorocebus sabaeus
[16] = system: Hepatitis C virus; assay: Antiviral activity against HCV expressing NS3 A156T mutant by qRT-PCR analysis based by Reed-Muench method; format: functional, organism-based, Hepacivirus hominis; method in brief: as §2
[17] = system: Hepatitis C virus; assay: Antiviral activity against HCV GS4.3 infected in human Huh7.5 cells assessed as reduction in viral NS3 protein levels at 1 uM incubated for 72 hrs by Western blot assay; format: functional, organism-based; settings: Hepacivirus hominis
[18] = system: Hepatitis C virus; assay: Antiviral activity against HCV GS4.3 infected in human Huh7.5 cells assessed as reduction in viral replication at 0.3125 to 5 uM simultaneously treated with viral infection for 4 hrs and measured after 72 hrs by In-Cell Western assay; format: functional, organism-based; settings: Hepacivirus hominis
Method in brief: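 Huh7.5 cells infected with HCV while incubated with compound, either for 4 h across a concentration series or at 1.0 µM for varied times down to 15 min. Supernatant then replaced with fresh medium. Intracellular Core protein measured by In-Cell Western at 72 h.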

[19] = system: Hepatitis C virus; assay: Antiviral activity against HCV genotype 2a pseudoparticle infected in human Huh7.5 cells assessed as reduction in viral replication at 10 uM; format: functional, organism-based; settings: Hepacivirus hominis, subtype 2a; method in brief: as §3
[20] = system: Hepatitis C virus; assay: Antiviral activity against HCV genotype 1b pseudoparticle infected in human Huh7.5 cells assessed as reduction in viral replication at 10 uM; format: functional, organism-based; settings: Hepacivirus hominis, subtype 1b; method in brief: as §3
[21] = system: Hepatitis C virus; assay: Antiviral activity against HCV expressing NS5B S282T mutant by qRT-PCR analysis based by Reed-Muench method; format: functional, organism-based, Hepacivirus hominis; method in brief: as §2
[22] = Cytotoxicity in MDCK cells assessed as reduction in cell viability; format: cell-based, Canis lupus familiaris; settings: dog
[23] = Selectivity index, ratio of CC50 for cytotoxicity in MDCK cells to EC50 for Antiviral activity against influenza A virus H3N2/95-359 infected in MDCK cells; format: toxicity, cell-based; settings: dog, read-out: Ratio CC50/EC50
[24] = system: Influenza A virus; assay: Antiviral activity against influenza A virus H3N2/95-359 infected in MDCK cells assessed as reduction in virus-induced cytopathic effect incubated for 48 hrs by Reed-Muench method; format: functional, organism-based; settings: H3N2/95-359, MDCK

Row | Compound | EC50 [1] [nM] | CC50 at 96 h [2] [nM] | EC50 [11] [nM] | selectivity ratio [12] | other results
1 | Cc1ccc(NCc2cc(N3CCCCC3)ccc2C#N)cc1 | > 7410 | 11400 | – | – | –
2 | Cc1ccc(N(C)Cc2cc(N3CCN(C)CC3)ccc2C#N)cc1 | 890 | 82000 | – | – | –
3 | COc1ccc2c(O[C@@H]3C[C@H]4C(=O)N[C@]5(C(=O)NS(=O)(=O)C6CC6)C[C@H]5/C=C/CCCCN(C)C(=O)[C@@H]4C3)cc(-c3nc(C(C)C)cs3)nc2c1C | – | – | – | – | EC50 [3]: 9.2 nM; EC50 [4]: > 1000 nM
4 | Cc1ccc(NCc2cc(N3CCN(C)CC3)ccc2C#N)cc1 | 1620 | 37400 | – | – | bioavailability [5]: < 5%
5 | Cc1nc(Nc2ncc(C(=O)Nc3c(C)cccc3Cl)s2)cc(N2CCN(CCO)CC2)n1 | – | – | – | – | Activity [6]: Active; Activity [7]: Active
6 | Cc1cc(CCCOc2c(C)cc(-c3noc(C(F)(F)F)n3)cc2C)on1 [PLECONARIL] | – | – | – | – | EC50 [8]: 2 nM; CC50 [9]: > 1050 nM; selectivity ratio [10]: > 525
7 | CN(C)CCN(C)c1ccc(C#N)c(CN2CCN(c3ccc(Br)cc3)CC2)c1 | 31 | 13300 to 15600 | 104 | 128 | Activity ([1]; Hepacivirus hominis): Dose-dependent effect; selectivity ratio [13]: 503
8 | Cc1ccc(NCc2cc(N3CCNCC3)ccc2C#N)cc1 | 1680 | 18800 | – | – | –
9 | CN(C)CCN(C)c1ccc(C#N)c(CN(C)c2ccc(Cl)cc2)c1 | 180 | 15500 | 506 | 30.6 | bioavailability [5]: < 5%
10 | NC(=O)c1ncn([C@@H]2O[C@H](CO)[C@@H](O)[C@H]2O)n1 [RIBAVIRIN] | – | – | – | – | selectivity ratio [14]: > 6; CC50 [15]: > 200000 nM
11 | CCC[C@H](NC(=O)[C@@H]1[C@H]2CCC[C@H]2CN1C(=O)[C@@H](NC(=O)[C@@H](NC(=O)c1cnccn1)C1CCCCC1)C(C)(C)C)C(=O)C(=O)NC1CC1 [TELAPREVIR] | – | 55000 | 146 | 377 | EC50 [3]: 7.8 nM; EC50 [16]: 1210 nM; Activity [17]: Active; Activity [18]: inactive; Activity [19]: inactive; Activity [20]: inactive
12 | CC(C)OC(=O)[C@H](C)N[P@](=O)(OC[C@H]1O[C@@H](n2ccc(=O)[nH]c2=O)[C@](C)(F)[C@@H]1O)Oc1ccccc1 [SOFOSBUVIR] | 46 | > 200000 | 104 | > 1920 | EC50 [3]: 29.4 nM; selectivity ratio [13]: > 4350; EC50 [21]: 148 nM
13 | Cc1ccc(NCc2cc(N3CCOCC3)ccc2C#N)cc1 | > 66700 | 133000 | – | – | –
14 | CN1CCN(c2ccc(C#N)c(CNc3ccc(Cl)cc3)c2)CC1 | 420 | 18300 | – | – | –
15 | CN(C)CCN(C)c1ccc(C#N)c(CN2CCN(c3ccc(Cl)nc3)CC2)c1 | – | 52600 | 2510 | 21 | –
16 | CN(C)CCN(C)c1ccc(C#N)c(CN2CCN(c3ccc(Cl)cc3Cl)CC2)c1 | – | 9850 | 166 | 59 | –
17 | CN(C)CCN(C)c1ccc(C#N)cc1CN1CCN(c2ccc(Cl)cc2)CC1 | – | 14600 | 1330 | 11 | –
18 | CC1CN(Cc2cc(N(C)CCN(C)C)ccc2C#N)CCN1c1ccc(Cl)cc1 (stereo unspecified) | – | 13700 | 321 | 42 | –
19 | COc1ccc(NCc2cc(N3CCN(C)CC3)ccc2C#N)cc1 | 2140 | 48200 | – | – | –
20 | N#Cc1ccc(N2CCNCC2)cc1CN1CCN(c2ccc(Cl)cc2)CC1 | – | 13700 | 657 | 20 | –
21 | CCOC(=O)C1=C[C@@H](OC(CC)CC)[C@H](NC(C)=O)[C@@H](N)C1 [OSELTAMIVIR] | – | – | – | – | CC50 [22]: > 640000 nM; selectivity ratio [23]: > 299; EC50 [24]: 2140 nM
22 | N#Cc1ccc(N2CCC(N3CCCC3)CC2)cc1CN1CCN(c2ccc(Cl)cc2)CC1 | – | 13500 | 318 | 42 | –
23 | CN1CCCN(c2ccc(C#N)c(CN3CCN(c4ccc(Cl)cc4)CC3)c2)CC1 | – | 12500 | 153 | 81 | –
24 | CN(C)CCN(C)c1ccc(C#N)c(CN2CCN(c3ccc([N+](=O)[O-])cc3)CC2)c1 | – | 12800 | 314 | 40 | –
25 | CN(C)CCN(C)c1ccc(C(N)=O)c(CN2CCN(c3ccc(Cl)cc3)CC2)c1 | – | 15500 | 1160 | 13 | –
